A short description of series [1]: Oral bioavailability in dog. It is filed as ADME, organism-based, Canis lupus familiaris. The conditions noted are these: in vivo. A digest of the protocol:
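Dogs (7 days post-surgery recovery) were dosed iv at 1 mL/kg via the right saphenous vein, or by oral gavage at 2 mL/kg plus an aqueous flush after overnight fasting. Routes were crossed over 7 days later. Plasma levels were followed over 24 h, and bioavailability came from comparing dose and AUC.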

A short description of series [2]: Oral bioavailability in rat. The series is classed as ADME, organism-based. The settings on record: in vivo. Summed up:
(§1)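 Rats (48 h post-surgery recovery) received 20–50 mg/kg at 1 mL/kg iv or 10 mL/kg po. Serial caudal-vein blood samples were taken over 24 h, and plasma was stored at -20 °C until assay. Bioavailability came from comparing dose and AUC.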

Series [3] in a line: Serum half life in rat. It is filed as ADME, organism-based. A digest of the protocol:
as §1

Series [4] concerns the target T1, Endothelin receptor type B (Homo sapiens, UniProt P24530).
T1 sequence (P24530 whole entry): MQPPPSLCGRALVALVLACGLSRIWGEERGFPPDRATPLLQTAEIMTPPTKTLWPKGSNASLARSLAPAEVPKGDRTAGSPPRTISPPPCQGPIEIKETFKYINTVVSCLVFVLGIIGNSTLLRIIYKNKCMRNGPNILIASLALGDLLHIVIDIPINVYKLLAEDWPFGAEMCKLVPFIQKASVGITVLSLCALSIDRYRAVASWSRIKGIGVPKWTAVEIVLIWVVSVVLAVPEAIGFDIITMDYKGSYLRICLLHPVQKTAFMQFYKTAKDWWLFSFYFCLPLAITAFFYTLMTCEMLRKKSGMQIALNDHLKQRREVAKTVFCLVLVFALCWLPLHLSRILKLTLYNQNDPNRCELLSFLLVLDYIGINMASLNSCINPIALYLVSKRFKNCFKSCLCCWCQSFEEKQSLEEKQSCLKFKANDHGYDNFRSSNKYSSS
The experiment in a line: In vitro inhibition of endothelin binding to human Endothelin B receptor using [125I]-labeled ET-1 competition assay. Summed up:
(§2)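 Membranes in 30 mM HEPES pH 7.4 with 150 mM NaCl, 5 mM MgCl2 and 0.05% bacitracin: […] for ET_B (ET_B from COS 7 cells transfected with human ET_B DNA). Competition against 4 pM [125I]ET-1, 0.25% DMSO final, in triplicate, for 16–18 h at 24 °C. Nonspecific binding with 100 nM ET-1. Bound radioactivity gamma-counted after centrifugation.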

In series [5] the target is T2, Endothelin-1 receptor (Homo sapiens, UniProt P25101).
T2 sequence (P25101 whole entry): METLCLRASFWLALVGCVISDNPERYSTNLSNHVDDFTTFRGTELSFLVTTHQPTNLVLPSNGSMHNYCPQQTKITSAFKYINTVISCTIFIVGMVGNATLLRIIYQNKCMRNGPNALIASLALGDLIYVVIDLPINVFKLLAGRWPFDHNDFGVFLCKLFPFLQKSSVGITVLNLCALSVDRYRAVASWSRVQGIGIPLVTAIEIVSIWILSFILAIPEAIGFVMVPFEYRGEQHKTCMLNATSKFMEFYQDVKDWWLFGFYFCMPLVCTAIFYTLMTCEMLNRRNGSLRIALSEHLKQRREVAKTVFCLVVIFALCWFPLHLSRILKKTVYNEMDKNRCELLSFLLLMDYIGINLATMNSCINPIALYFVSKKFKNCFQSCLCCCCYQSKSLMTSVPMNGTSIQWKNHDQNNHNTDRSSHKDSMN
The experiment in a line: Binding affinity against human Endothelin A receptor.

In series [6] the target is T2, Endothelin-1 receptor. The experiment in a line: In vitro inhibition of endothelin binding to human Endothelin A receptor using [125I]-labeled ET-1 competition assay. A digest of the protocol:
as §2

For series [7], the system named is Rattus norvegicus. The experiment in a line: In vivo efficacy in acute hypoxia induced pulmonary hypertension in rats following oral administration. It is filed as functional, organism-based.
Series [8] deals with Rattus norvegicus. The experiment in a line: The compound was tested in vivo for percent inhibition in ET-1 challenge in rats at 15 mg/kg. It is filed as functional. A digest of the protocol:
(§3)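 Male Sprague–Dawley rats (250–350 g) were cannulated (femoral artery/vein) under methohexital, then restrained conscious with 60 min recovery. Autonomic blockade used iv atropine methyl nitrate 3 mg/kg plus propranolol 2 mg/kg. Vehicle was 1 M Tris base or sodium bicarbonate.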

Series [9] in a line: Phosphoinositol hydrolysis in TE671 or transfected cos 7 cells. The settings on record: read-out: pA2 (converted). It is filed as functional, cell-based. A digest of the protocol:
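TE 671 or transfected COS 7 cells were grown to confluence, then labelled for 16 h with [3H]myoinositol in inositol-free RPMI with 10% inositol-free FCS at 37 °C, 6% CO2. They were preincubated 10 min in LiCl-containing HEPES buffer pH 7.4 ± test compound, then given ET-1 at varying concentrations for 45 min. Inositol phosphates were extracted with ice-cold methanol (Berridge method), and well protein was measured by BCA.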

In series [10] the test system is Rattus norvegicus. The experiment in a line: In vivo efficacy in acute hypoxia induced pulmonary hypertension in rats following intravenous administration. The series is classed as functional, organism-based.
Series [11] relates to Rattus norvegicus. The experiment in a line: The compound was tested in vivo for percent inhibition in ET-1 challenge in rats at 60 mg/kg. It is filed as functional. Summed up: as §3
The test system of series [12] is Rattus norvegicus. The experiment in a line: The compound was tested in vivo for percent inhibition in ET-1 challenge in rats at 15 mg/kg; not active. It is filed as functional, organism-based. Details: dose 15 mg/kg. A digest of the protocol: as §3
Series [13] in a line: The serum half life of the compound. It is filed as ADME, cell-free.

Active and inactive are the calls of the source. No cut-off for these calls is given here.

We go through 28 compounds from ChEMBL document CHEMBL1130344, “Discovery of TBC11251, a potent, long acting, orally active endothelin receptor-A selective antagonist” (J Med Chem, 1997).

Regarding `Cc1cc2c(cc1CC(=O)c1sccc1S(=O)(=O)Nc1onc(C)c1Cl)OCO2` [SITAXENTAN], the bioavailability in [1] turned out to be 90%; in series [2] it was 60%. In series [3], this compound showed a half-life of 402 min. The half-maximal inhibitory concentration (IC50) was determined as 9.8 µM in series [4] and 1.4 nM in series [6]. For the same compound, the affinity in series [5], expressed as Ki, was 0.43 nM. In addition, the EC50 in [7] is 1 mg/kg; in series [10], 0.5 mg/kg. For the same compound, in series [8], testing at 15 mg/kg gave an inhibition in vivo of 41%. Further, in series [9], the Kb was 10 nM.

Compound `Cc1ccc(C)c(CC(=O)c2sccc2S(=O)(=O)Nc2onc(C)c2Cl)c1` yielded an IC50 in series [6] of 7.2 nM.

As for `CC(=O)c1c(NC(=O)c2sccc2S(=O)(=O)Nc2onc(C)c2Cl)ccc2c1OCO2`, in series [2], the bioavailability was found to be 27%. In series [3], this compound showed a half-life of 150 min. Besides, the IC50 in series [4] came to 32.6 µM; in series [6], 10 nM. At 15 mg/kg the inhibition in vivo in [8] was 18%.

Take `Cc1noc(NS(=O)(=O)c2ccsc2C(C)(O)Cc2ccc3c(c2)OCO3)c1Cl` (stereo not given): the IC50 in [4] was > 100 µM; in series [6], 22200 nM.

`Cc1noc(NS(=O)(=O)c2ccsc2C(=O)NC(=O)c2ccc3c(c2)OCO3)c1Br`: the IC50 in [4] amounted to 37.2 µM; in [6], 887 nM.

Turning to `Cc1noc(NS(=O)(=O)c2ccsc2C(=O)N2CCN(Cc3ccc4c(c3)OCO4)CC2)c1Cl`, the half-inhibitory concentration (IC50) in series [6] is 19600 nM.

As for `CC#N.Cc1noc(NS(=O)(=O)c2ccsc2C(=O)Cc2cc3c(cc2C#N)OCO3)c1Cl`, the results for the IC50 in series [4] and in [6] were 0.723 µM and 1.3 nM, respectively. In [8], this compound returned an inhibition in vivo at 15 mg/kg of 52%. The Kb in [9] is 10 nM.

On to `Cc1noc(NS(=O)(=O)c2ccsc2C(=O)Cc2ccc3c(c2)OCO3)c1Cl`, for which the bioavailability in series [2] was found to be 30%. Also, in series [3], the half-life is 90 min. Besides, the IC50 in series [4] was determined as 7 µM; in series [6], 18 nM. In series [11], this compound returned an inhibition in vivo at 60 mg/kg of 41%. In series [9], the Kb was 178 nM.

`Cc1noc(NS(=O)(=O)c2ccsc2/C(Cc2ccc3c(c2)OCO3)=N\O)c1Cl`: the results for the IC50 in series [4] and in series [6] were 4.2 µM and 1100 nM, respectively.

In the case of `COc1cc(C#N)c(NC(=O)c2sccc2S(=O)(=O)Nc2onc(C)c2Cl)cc1OC`, the bioavailability in series [2] is 2%. Further, the half-life in series [3] is < 9 min. For the same compound, the inhibition in vivo at 15 mg/kg in [8] stood at 50%.

The compound `Cc1cc2c(cc1CC(=O)c1sccc1S(=O)(=O)Nc1noc(C)c1Cl)OCO2` had an IC50 in series [4] of 3.9 µM. The Kb in series [9] is 3.39 nM.

Take `Cc1noc(NS(=O)(=O)c2ccsc2C(=O)Cc2ccc3c(c2)OCO3)c1C`: the IC50 in series [4] worked out at 27.2 µM.

Regarding `Cc1noc(NS(=O)(=O)c2ccsc2C(=O)Cc2ccc3c(c2)OCO3)c1Br`, the concentration for half-maximal inhibition (IC50) in series [6] was determined as 14 nM.

`Cc1noc(NS(=O)(=O)c2ccsc2C(=O)Nc2ccc3c(c2C#N)OCO3)c1Cl` had a bioavailability in series [2] of 8%. Also, the half-life in series [3] is 150 min. Also, the IC50 in series [4] was found to be 40.4 µM; in series [6], 3.4 nM. This compound also had an inhibition in vivo at 15 mg/kg in series [8] of 8%.

Turning to `Cc1ccc(CC(=O)c2sccc2S(=O)(=O)Nc2onc(C)c2Cl)c(C)c1`, in series [6], the IC50 was 0.97 nM.

With `Cc1noc(NS(=O)(=O)c2ccsc2C(O)Cc2ccc3c(c2)OCO3)c1Cl` (stereo not given), the IC50 in series [4] worked out at 15.7 µM; in series [6], 56 nM.

`Cc1noc(NS(=O)(=O)c2ccsc2C(Cc2ccc3c(c2)OCO3)N(C)C)c1Cl` (stereo not given): the values for the IC50 in series [4] and in [6] were > 100 µM and 21000 nM, respectively.

As for `Cc1cc2c(cc1CC(=O)c1sccc1S(=O)(=O)Nc1onc(C)c1C)OCO2`, the bioavailability in series [2] worked out at 100%. In addition, the half-life in series [3] was 420 min. 15 mg/kg produced 33% inhibition in vivo in series [8].

Regarding `Cc1noc(NS(=O)(=O)c2ccsc2C2(Cc3ccc4c(c3)OCO4)OCCO2)c1Cl`, the IC50 is 2.1 µM in [4] and 123 nM in [6].

In the case of `Cc1ccc(CC(=O)c2sccc2S(=O)(=O)Nc2onc(C)c2C)cc1`, the IC50 was determined as 29.2 µM in series [4] and 27 nM in [6].

On to `Cc1ccc(CC(=O)c2sccc2S(=O)(=O)Nc2onc(C)c2Br)c(C)c1`, for which the IC50 in series [4] is 3.5 µM; in [6], 0.76 nM.

In series [2], `Cc1noc(NS(=O)(=O)c2ccsc2C(=O)Nc2ccc3c(c2)OCO3)c1Br` gave a bioavailability of 0%. Besides, in series [3], the half-life is < 30 min. In series [12], the inhibition result is “inactive”.

With `Cc1noc(NS(=O)(=O)c2ccsc2C(=O)c2ccc3c(c2)OCO3)c1Br`, the values for the 50% inhibitory concentration (IC50) in [4] and in series [6] were 15.4 µM and 2000 nM, respectively.

On to `COc1ccc(NC(=O)c2sccc2S(=O)(=O)Nc2onc(C)c2Cl)c(C)c1`, for which the half-life in series [13] is < 9 min. Besides, in series [8], testing at 15 mg/kg gave an inhibition in vivo of 33%.

`Cc1ccc(CC(=O)c2sccc2S(=O)(=O)Nc2onc(C)c2Br)cc1` showed an IC50 in [6] of 20 nM.

`Cc1ccc(NC(=O)c2sccc2S(=O)(=O)Nc2onc(C)c2Cl)cc1`: in series [2], the bioavailability worked out at 0%. In addition, the half-life in series [3] was < 30 min. For the same compound, the inhibition result in [12] was “inactive”.

Take `COc1cccc(CC(=O)c2sccc2S(=O)(=O)Nc2onc(C)c2Cl)c1`: the half-inhibitory concentration (IC50) in series [4] was determined as 19.1 µM; in [6], 30 nM.

As for `Cc1noc(NS(=O)(=O)c2ccsc2C(=O)Nc2ccc3c(c2C)OCO3)c1Cl`, the values for the IC50 in [4] and in series [6] were 355 µM and 3 nM, respectively. In series [8], this compound had an inhibition in vivo at 15 mg/kg of 14%.

What is called bioavailability is dose-corrected exposure relative to a reference, in per cent. In general, half-life refers to the time in which the quantity being followed falls by half. A low value points to fast loss. The IC50 is the concentration that gives 50% inhibition. Higher therefore signals weaker potency. What is called Ki is the equilibrium dissociation constant of an inhibitor or competing ligand from its target. A high value points to lower affinity. One may read the inhibition in vivo as the share of the control response that was lost under treatment.
